For orientation: EC50 means the concentration that produces a half-maximal response.

Results on 2 compounds are retold here after ChEMBL document CHEMBL1240406, “Identification of novel human immunodeficiency virus type 1-inhibitory peptides based on the antimicrobial peptide database” (Antimicrob Agents Chemother, 2010).

The test system of one data set is Escherichia coli. The data set can be described thus: Antibacterial activity against Escherichia coli K-12. It is filed as functional, organism-based.
The subject of data set [1] is Human immunodeficiency virus 1. The data set can be described thus: Antiviral activity against HIV1 3B infected in human CEM-SS cells assessed as inhibition of viral replication after 6 days by XTT assay. It is filed as functional, organism-based. The conditions noted are these: Human immunodeficiency virus 1, 3B, CEM-SS, 144 h. In short, it runs like this: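 Peptides were added in triplicate at six serial concentrations, 0.32–100 μg/ml. Cultures were held at 37°C, 5% CO2 for 6 days, then stained with XTT. EC50 (virus inhibition) and TC50 (cell viability) were derived from the XTT read-out, and TI was taken from these.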

Data set [2] in a line: Cytotoxicity against human CEM-SS cells infected with HIV1 3B after 6 days by XTT assay. It is filed as cell-based. The conditions noted are these: read-out: TC50. Background: Tetrazolium assays rely on reduction of a dye to a coloured formazan, in cell work by metabolically active cells.
Data set [3] is described as follows: Therapeutic index, ratio of TC50 for human CEM-SS cells infected with HIV1 3B to EC50 for HIV1 3B infected in human CEM-SS cells. Type of data set: cell-based. The conditions noted are these: read-out: TI. In short, it runs like this:
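CEM-SS cells (2.5 × 10^3/well) in RPMI 1640 with 10% heat-inactivated FBS were infected with HIV-1 IIIB (MOI 0.0005–0.001). Peptides were added in triplicate at six serial concentrations, 0.32–100 μg/ml. Cultures were held at 37°C, 5% CO2 for 6 days, then stained with XTT. EC50 (virus inhibition) and TC50 (cell viability) were derived from the XTT read-out, and TI was taken from these.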

Calls of active or inactive are those of the source. The calls are words filed in the database; no cut-off is given here. Some results are limits rather than exact numbers.

Consider `CC[C@H](C)[C@H](NC(=O)[C@H](CCCCN)NC(=O)[C@H](CCC(=O)O)NC(=O)[C@H](CCCCN)NC(=O)[C@H](CO)NC(=O)[C@H](CCCCN)NC(=O)[C@H](CCCNC(=N)N)NC(=O)[C@H](Cc1ccccc1)NC(=O)[C@H](Cc1ccccc1)NC(=O)[C@H](CC(=O)O)NC(=O)CNC(=O)[C@H](CC(C)C)NC(=O)[C@@H](N)CC(C)C)C(=O)NCC(=O)N[C@@H](CCCCN)C(=O)N[C@@H](CCC(=O)O)C(=O)N[C@@H](Cc1ccccc1)C(=O)N[C@@H](CCCCN)C(=O)N[C@@H](CCCNC(=N)N)C(=O)N[C@H](C(=O)N[C@H](C(=O)N[C@@H](CCC(N)=O)C(=O)N[C@@H](CCCNC(=N)N)C(=O)N[C@H](C(=O)N[C@@H](CCCCN)C(=O)N[C@@H](CC(=O)O)C(=O)N[C@@H](Cc1ccccc1)C(=O)N[C@@H](CC(C)C)C(=O)N[C@@H](CCCNC(=N)N)C(=O)N[C@@H](CC(N)=O)C(=O)N[C@@H](CC(C)C)C(=O)N[C@H](C(=O)N1CCC[C@H]1C(=O)N[C@@H](CCCNC(=N)N)C(=O)N[C@H](C(=O)N[C@@H](CCC(=O)O)C(=O)N[C@@H](CO)C(=O)O)[C@@H](C)O)C(C)C)[C@@H](C)CC)C(C)C)[C@@H](C)CC`, for which, in the data set with Escherichia coli, the result was inactive.

Turning to H-GLKKLLGKLLKKLGKLLLK-OH, in data set [1], the EC50 is over 47.5 µM. The CC50 at 144 h in data set [2] was 25.1 µM. Further, the selectivity ratio in data set [3] is under 0.5. Besides, the result with Escherichia coli was Active.
